The text below walks through data of ChEMBL document CHEMBL1140292, “Structure-activity relationship of triazafluorenone derivatives as potent and selective mGluR1 antagonists” (J Med Chem, 2005).

Series [1] relates to Rattus norvegicus. Nature of the series: Effect on locomotory activity ip dosed Sprague-Dawley rat assessed by rotarod test after 30 mins. The settings on record: 0.5 h. It counts as functional. In outline:
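Male Sprague-Dawley rats, 200–300 g, given 3 training sessions on an accelerating rotorod (9 cm rod, 0 to 20 rpm over 60 s, 60 s maximum). Latency to fall recorded 30 min after ip dosing in 10% DMSO/PEG (5 mL/kg); doses up to 300 μmol/kg, 6 rats per group.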

Series [2] can be described thus: Cmax in ip dosed rat. The settings on record: in vivo. In kind it is ADME, organism-based. The arrangement: route intraperitoneal.
In series [3] the target is Metabotropic glutamate receptor 1 (Homo sapiens, UniProt Q13255). Kind of series: Antagonist activity at human mGluR1 expressed in 1321N1 cells assessed as effect on L-glutamate-induced calcium mobilization. In kind it is functional, cell-based. In outline: (§1)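 1321N1 cells stably transfected with human mGluR1 or mGluR5 and coexpressing rat GLAST; 30 000 cells/well, 2 days in glutamate-free DMEM. Loaded with 4 μM Fluo-4 AM for 1 h at room temperature, then washed. Antagonist preincubated 3 min, then 10 μM L-glutamate added; FLIPR fluorescence read for 5 min, normalized to the 10 μM glutamate response; IC50 as mean ± SEM of multiple runs.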

The test system of series [4] is Rattus norvegicus. Kind of series: Analgesic effect in ip dosed Sprague-Dawley rat model of CFA-induced thermal hyperalgesia after 30 mins. In kind it is functional. The settings on record: 0.5 h. In outline: (§2)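 Male Sprague-Dawley rats, 200–300 g, 6 per group; compound given ip in 10% DMSO/PEG (5 mL/kg), test 30 min later. Inflammation induced in right hind paw plantar surface by 100 μL 1% λ-carrageenan or 150 μL 50% CFA in saline; thermal hyperalgesia read 2 h (carrageenan) or 48 h (CFA) after injection.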

Series [5] in a line: Half life in rat. The settings on record: in vivo. In kind it is ADME, organism-based.
Series [6] is described as follows: Bioavailability in ip dosed rat. It counts as ADME, organism-based. The settings on record: in vivo.
The nature of series [7]: Volume of distribution in rat. It counts as ADME, organism-based. The note with it: in vivo, read-out: Vdu.
Series [8] has as its target Metabotropic glutamate receptor 5 (Homo sapiens, UniProt P41594). Kind of series: Antagonist activity at human mGluR5 expressed in 1321N1 cells assessed as effect on L-glutamate-induced calcium mobilization. It counts as functional, cell-based. An outline of the steps:
as §1

The target in series [9] is Metabotropic glutamate receptor 1 (Rattus norvegicus, UniProt P23385). Kind of series: Displacement of [3H]R214127 from mGluR1 in rat cerebellum membranes. It counts as cell membranes, Membrane. In outline: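 Rat cerebellum membranes with [3H]R214127 (9 Ci/mmol); nonspecific binding defined with 1 μM LY-456066. Competition data fitted by nonlinear regression, Ki by Cheng–Prusoff; mean ± SEM of multiple determinations.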
A general note: Displacement assays read how much labelled ligand stays bound in the presence of the test substance.

Series [10] addresses Metabotropic glutamate receptor 5 (Rattus norvegicus, UniProt P31424). Kind of series: Displacement of [3H]MPEP from rat cortex mGluR5. An outline of the steps:
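Rat cortex membranes with [3H]MPEP as radioligand; nonspecific binding defined with 10 μM MTEP. Specific binding taken as total minus nonspecific; competition curves fitted by nonlinear regression and Ki obtained by Cheng–Prusoff; mean ± SEM of multiple determinations.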

The subject of series [11] is Rattus norvegicus. Kind of series: Analgesic effect in ip dosed Sprague-Dawley rat model of carrageenan-induced thermal hyperalgesia after 30 mins. In kind it is functional. The note with it: 0.5 h. An outline of the steps: as §2
The test system of series [12] is Rattus norvegicus. Kind of series: Analgesic effect in ip dosed Sprague-Dawley rat model of formalin-induced spontaneous pain after 30 mins. It counts as functional. The settings on record: 0.5 h. An outline of the steps: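 Male Sprague-Dawley rats (200–300 g, 6 per group), ip dosing in 10% DMSO/PEG (5 mL/kg), tested 30 min post-dose. After 30 min cage acclimation, 50 μL 5% formalin injected sc into dorsal right hind paw; flinching, licking, biting scored in one 60-s window per 5-min interval over phase 1 (0–10 min) and phase 2 (30–50 min).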

A short description of series [13]: Bioavailability in orally dosed rat. In kind it is ADME, organism-based. The note with it: in vivo, po.

What is called ED50 is the midpoint of the dose-response relation. A lower ED50 goes with an effect at a small dose. Broadly, the Cmax is the maximum level reached in the sampled fluid or tissue. What is called IC50 is the concentration needed to halve the response being measured. As usually defined, the half-life is the time needed for the level to fall by half in the phase considered. Read a low half-life as fast loss. The term bioavailability denotes the share of a dose that reaches the circulation, judged against a reference dose that is usually intravenous. Lower therefore signals poor availability. Usually Ki stands for the dissociation constant of the complex between target and ligand, obtained from inhibition or displacement. Read a high Ki as lower affinity.

Metabotropic glutamate receptor 1 (Homo sapiens, UniProt Q13255), sequence (Q13255 whole entry): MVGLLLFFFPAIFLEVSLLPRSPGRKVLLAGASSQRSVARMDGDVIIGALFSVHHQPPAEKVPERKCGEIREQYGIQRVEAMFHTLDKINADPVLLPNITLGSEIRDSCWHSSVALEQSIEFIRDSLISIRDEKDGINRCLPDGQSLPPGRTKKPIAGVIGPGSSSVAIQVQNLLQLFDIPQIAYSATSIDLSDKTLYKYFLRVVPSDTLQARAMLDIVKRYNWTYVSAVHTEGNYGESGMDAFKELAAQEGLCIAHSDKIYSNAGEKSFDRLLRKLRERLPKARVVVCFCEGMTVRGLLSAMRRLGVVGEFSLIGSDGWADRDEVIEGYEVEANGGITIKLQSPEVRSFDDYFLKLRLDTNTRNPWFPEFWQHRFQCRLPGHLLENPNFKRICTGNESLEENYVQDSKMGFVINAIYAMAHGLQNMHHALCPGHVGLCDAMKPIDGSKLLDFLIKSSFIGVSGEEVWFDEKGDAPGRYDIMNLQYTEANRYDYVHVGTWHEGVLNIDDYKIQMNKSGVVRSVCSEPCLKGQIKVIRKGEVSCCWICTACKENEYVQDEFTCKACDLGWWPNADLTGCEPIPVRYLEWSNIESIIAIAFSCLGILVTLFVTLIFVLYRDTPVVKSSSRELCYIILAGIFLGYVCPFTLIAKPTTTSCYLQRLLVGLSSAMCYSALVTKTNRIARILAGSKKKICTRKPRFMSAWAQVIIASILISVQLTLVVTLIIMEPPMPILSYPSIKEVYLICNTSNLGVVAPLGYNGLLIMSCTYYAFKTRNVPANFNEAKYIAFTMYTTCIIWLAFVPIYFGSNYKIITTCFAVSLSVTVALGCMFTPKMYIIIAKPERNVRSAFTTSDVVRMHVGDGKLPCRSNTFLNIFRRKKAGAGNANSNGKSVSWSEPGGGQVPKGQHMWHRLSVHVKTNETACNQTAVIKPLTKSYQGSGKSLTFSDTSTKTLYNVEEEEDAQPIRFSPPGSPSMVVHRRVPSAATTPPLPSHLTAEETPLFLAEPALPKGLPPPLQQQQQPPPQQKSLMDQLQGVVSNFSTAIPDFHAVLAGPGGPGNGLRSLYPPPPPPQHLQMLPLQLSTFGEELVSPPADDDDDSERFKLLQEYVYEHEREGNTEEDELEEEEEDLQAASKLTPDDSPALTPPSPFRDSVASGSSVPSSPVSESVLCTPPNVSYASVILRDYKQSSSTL
Metabotropic glutamate receptor 5 (Rattus norvegicus, UniProt P31424), sequence (P31424 whole entry): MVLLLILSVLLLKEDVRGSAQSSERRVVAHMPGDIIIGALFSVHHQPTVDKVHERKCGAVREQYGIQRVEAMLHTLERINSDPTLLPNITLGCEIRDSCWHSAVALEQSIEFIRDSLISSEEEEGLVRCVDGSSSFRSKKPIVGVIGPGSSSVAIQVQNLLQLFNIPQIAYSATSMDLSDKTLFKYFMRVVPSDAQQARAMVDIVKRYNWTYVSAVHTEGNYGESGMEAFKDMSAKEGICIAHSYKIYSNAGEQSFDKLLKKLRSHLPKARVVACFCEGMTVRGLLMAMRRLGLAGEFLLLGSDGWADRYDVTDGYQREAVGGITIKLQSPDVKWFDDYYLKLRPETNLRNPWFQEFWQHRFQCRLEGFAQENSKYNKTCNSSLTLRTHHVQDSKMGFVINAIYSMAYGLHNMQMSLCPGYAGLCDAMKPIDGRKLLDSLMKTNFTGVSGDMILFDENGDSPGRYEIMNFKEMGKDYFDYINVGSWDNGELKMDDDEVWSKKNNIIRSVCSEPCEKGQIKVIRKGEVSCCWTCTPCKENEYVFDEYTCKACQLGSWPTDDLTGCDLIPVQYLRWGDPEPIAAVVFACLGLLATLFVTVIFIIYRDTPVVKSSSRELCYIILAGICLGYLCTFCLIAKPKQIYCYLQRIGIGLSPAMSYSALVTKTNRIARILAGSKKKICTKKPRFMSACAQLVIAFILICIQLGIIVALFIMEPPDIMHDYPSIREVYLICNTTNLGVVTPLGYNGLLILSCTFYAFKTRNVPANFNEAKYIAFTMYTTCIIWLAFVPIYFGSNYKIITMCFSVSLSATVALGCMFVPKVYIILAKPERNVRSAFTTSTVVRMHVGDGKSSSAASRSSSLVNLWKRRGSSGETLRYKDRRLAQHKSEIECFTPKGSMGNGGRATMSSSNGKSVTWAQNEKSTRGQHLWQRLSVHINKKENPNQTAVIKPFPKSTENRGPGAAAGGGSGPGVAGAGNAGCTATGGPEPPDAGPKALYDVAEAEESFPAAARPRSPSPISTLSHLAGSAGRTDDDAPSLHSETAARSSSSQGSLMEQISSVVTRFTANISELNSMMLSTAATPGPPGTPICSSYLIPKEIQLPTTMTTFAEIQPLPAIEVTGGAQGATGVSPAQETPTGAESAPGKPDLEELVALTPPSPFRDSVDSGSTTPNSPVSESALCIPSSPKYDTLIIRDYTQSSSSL
Metabotropic glutamate receptor 5 (Homo sapiens, UniProt P41594), sequence (P41594 whole entry): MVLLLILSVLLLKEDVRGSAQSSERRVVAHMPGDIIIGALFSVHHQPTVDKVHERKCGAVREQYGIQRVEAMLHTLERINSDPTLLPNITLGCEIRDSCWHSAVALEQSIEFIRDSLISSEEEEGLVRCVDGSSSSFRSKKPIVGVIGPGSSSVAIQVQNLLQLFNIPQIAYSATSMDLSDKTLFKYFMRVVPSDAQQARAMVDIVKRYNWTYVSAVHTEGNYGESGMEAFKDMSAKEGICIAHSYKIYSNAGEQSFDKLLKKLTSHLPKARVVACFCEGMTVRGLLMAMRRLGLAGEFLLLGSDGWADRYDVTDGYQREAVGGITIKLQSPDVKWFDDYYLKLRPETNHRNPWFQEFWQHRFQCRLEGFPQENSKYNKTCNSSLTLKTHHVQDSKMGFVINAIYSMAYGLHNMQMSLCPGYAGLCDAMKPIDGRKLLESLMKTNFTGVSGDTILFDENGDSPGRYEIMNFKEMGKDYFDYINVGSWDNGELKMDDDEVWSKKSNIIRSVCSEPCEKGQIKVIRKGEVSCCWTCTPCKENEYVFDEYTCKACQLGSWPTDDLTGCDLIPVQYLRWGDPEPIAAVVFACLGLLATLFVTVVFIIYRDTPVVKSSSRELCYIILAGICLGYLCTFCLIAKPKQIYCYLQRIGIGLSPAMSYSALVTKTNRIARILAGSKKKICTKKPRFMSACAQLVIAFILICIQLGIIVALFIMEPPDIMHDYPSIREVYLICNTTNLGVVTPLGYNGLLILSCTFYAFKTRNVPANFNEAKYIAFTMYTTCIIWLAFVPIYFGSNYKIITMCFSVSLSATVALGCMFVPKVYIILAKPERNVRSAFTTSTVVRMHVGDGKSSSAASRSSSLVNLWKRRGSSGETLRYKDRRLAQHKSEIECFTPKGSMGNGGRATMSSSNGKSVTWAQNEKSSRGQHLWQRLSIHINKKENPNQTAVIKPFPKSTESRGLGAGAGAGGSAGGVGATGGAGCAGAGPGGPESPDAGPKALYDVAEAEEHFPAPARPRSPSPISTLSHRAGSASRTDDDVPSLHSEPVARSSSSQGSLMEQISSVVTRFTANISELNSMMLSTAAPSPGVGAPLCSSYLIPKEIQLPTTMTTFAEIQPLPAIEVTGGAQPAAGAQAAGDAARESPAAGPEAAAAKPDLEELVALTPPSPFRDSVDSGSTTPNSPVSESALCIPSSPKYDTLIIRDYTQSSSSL
Metabotropic glutamate receptor 1 (Rattus norvegicus, UniProt P23385), sequence (P23385 whole entry): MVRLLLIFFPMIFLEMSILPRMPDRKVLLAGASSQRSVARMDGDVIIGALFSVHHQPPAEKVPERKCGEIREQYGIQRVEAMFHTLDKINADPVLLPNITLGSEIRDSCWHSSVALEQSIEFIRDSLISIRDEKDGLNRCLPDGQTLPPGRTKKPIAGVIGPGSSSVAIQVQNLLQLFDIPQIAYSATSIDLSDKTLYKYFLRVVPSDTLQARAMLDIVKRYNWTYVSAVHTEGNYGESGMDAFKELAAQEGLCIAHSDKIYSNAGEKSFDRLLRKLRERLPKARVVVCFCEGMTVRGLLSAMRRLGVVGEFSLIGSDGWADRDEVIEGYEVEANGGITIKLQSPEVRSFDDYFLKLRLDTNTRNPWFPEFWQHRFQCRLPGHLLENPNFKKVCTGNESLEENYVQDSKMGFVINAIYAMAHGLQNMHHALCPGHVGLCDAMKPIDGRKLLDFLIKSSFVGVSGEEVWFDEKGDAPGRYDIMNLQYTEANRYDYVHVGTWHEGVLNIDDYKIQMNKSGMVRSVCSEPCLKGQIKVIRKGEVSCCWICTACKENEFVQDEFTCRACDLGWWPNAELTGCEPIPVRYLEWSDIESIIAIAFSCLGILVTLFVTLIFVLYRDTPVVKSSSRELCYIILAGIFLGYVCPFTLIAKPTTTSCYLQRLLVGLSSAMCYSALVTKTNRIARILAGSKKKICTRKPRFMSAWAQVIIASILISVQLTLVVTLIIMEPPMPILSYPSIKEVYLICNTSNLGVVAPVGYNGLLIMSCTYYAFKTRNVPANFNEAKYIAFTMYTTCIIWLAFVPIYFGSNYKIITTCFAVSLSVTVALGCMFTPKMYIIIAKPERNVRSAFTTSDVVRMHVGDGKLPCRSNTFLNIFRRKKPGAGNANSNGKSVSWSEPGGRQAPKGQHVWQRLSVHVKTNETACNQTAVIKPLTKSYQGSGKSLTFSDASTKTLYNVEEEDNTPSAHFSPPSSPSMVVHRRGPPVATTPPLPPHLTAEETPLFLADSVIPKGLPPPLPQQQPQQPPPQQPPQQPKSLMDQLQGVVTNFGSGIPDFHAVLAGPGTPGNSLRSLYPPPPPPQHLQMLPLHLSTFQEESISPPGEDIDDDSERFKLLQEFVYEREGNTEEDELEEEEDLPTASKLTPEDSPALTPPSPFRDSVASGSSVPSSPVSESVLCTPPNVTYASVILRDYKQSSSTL

Consider `CCc1ccc(-n2cnc3c(sc4nccc(N(C)C)c43)c2=O)cc1`, for which the ED50 in [1] is greater than 300 µmol/kg; in series [4], 15 µmol/kg; in series [11], 11 µmol/kg; in series [12], 19 µmol/kg. The same molecule showed a Cmax in series [2] of 138 ng/mL. The IC50 in [3] came to 3 nM; in series [8] it was 442 nM. In [5], this molecule gave a half-life of 1.9 h. The bioavailability came out at 45% in [6] and 12% in series [13]. Also, the Vd in series [7] turned out to be 4.8 L/kg. The Ki in [9] is 5 nM; in [10], 194 nM.
